Reference: ChEMBL document CHEMBL1154688, “Selective Kv1.5 blockers: development of (R)-1-(methylsulfonylamino)-3-[2-(4-methoxyphenyl)ethyl]-4-(4-methoxyphenyl)-2-imidazolidinone (KVI-020/WYE-160020) as a potential treatment for atrial arrhythmia” (J Med Chem, 2009)
Converted amounts (≈) assume the structure as drawn.

Legend:
[1] = target: Potassium voltage-gated channel subfamily A member 5 (Homo sapiens, UniProt P22460); assay: Inhibition of human Kv1.5 expressed in CHO cells by patch-clamp technique; assay type: cell-based
Method in brief: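 Human Kv1.5 stably expressed in CHO cells. IC50 was determined by automated patch clamp on the IonWorks platform.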

[2] = target: Voltage-gated inwardly rectifying potassium channel KCNH2 (Homo sapiens, UniProt Q12809); assay: Inhibition of human ERG by patch-clamp technique
[3] = Aqueous solubility at pH 7.4 by direct UV method; assay type: physicochemical; details: aqueous medium
Method in brief: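 Solubility measured in pH 7.4 buffer with direct UV read-out.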

[4] = Metabolic stability in human liver microsomes assessed as half life; assay type: ADME, Microsome
Method in brief: (§1)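 Test compound at 1 μM incubated with 1 mg/mL male beagle dog or male human liver microsomal protein. Half-life was determined from compound loss.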

[5] = target: CYP3A4 (Homo sapiens, UniProt P08684); assay: Inhibition of CYP3A4 at 3 uM by fluorescent method; assay type: ADME
Method in brief: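 CYP3A4 inhibition measured by a fluorescent method.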

[6] = target: Sodium channel protein type 5 subunit alpha (Homo sapiens, UniProt Q14524); assay: Inhibition of Nav1.5 expressed in CHO cells by patch-clamp technique; assay type: cell-based
Method in brief: (§2)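 Electrophysiology IC50 measured in stably transfected cell lines: CHO for Nav1.5, Kv1.1, Kv1.3 and Kv4.3, and HEK for Cav1.3 and Cav1.2.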

[7] = target: Potassium voltage-gated channel subfamily A member 1 (Homo sapiens, UniProt Q09470); assay: Inhibition of Kv1.1 expressed in CHO cells by patch-clamp technique; assay type: cell-based; method in brief: as §2
[8] = target: Potassium voltage-gated channel subfamily A member 3 (Homo sapiens, UniProt P22001); assay: Inhibition of Kv1.3 expressed in CHO cells by patch-clamp technique; assay type: cell-based; method in brief: as §2
[9] = target: T1, A-type voltage-gated potassium channel KCND3 (Homo sapiens, UniProt Q9UK17); assay: Inhibition of Kv4.3 expressed in CHO cells by patch-clamp technique; assay type: cell-based; method in brief: as §2
T1 sequence (Q9UK17 whole entry): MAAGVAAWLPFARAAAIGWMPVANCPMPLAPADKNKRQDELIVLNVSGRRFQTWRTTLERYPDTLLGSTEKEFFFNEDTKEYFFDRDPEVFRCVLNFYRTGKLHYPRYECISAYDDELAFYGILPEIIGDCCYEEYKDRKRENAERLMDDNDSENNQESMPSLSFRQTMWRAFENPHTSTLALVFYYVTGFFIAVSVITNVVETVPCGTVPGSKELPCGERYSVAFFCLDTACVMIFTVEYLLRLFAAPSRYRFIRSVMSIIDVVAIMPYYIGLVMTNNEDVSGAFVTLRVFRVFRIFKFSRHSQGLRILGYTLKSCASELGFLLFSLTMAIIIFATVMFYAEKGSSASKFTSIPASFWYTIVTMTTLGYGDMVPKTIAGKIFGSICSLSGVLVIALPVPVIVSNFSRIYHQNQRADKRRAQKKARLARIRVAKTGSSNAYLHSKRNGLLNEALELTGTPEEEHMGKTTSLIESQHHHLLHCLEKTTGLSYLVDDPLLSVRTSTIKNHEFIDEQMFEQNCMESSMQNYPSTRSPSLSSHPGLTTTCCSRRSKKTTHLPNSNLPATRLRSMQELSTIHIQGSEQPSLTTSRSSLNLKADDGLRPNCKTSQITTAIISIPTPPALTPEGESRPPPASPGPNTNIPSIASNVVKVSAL

[10] = Metabolic stability in Beagle dog liver microsomes assessed as half life; assay type: ADME, Canis lupus familiaris, Microsome; method in brief: as §1
[11] = target: Cytochrome P450 3A4 (Homo sapiens, UniProt P08684); assay: Inhibition of CYP3A4 in human liver microsomes; assay type: ADME, Microsome
Method in brief: (§3)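 Reversible inhibition assayed in human liver microsomes at 0.2 mg/mL protein with probe substrates. CYP3A4 used 2.5 μM midazolam and, separately, 50 μM testosterone. CYP2D6 used 10 μM bufuralol. CYP2C9 used 10 μM diclofenac. IC50 was determined.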

[12] = target: Cytochrome P450 2D6 (Homo sapiens, UniProt P10635); assay: Inhibition of CYP2D6 in human liver microsomes; assay type: ADME, Microsome; method in brief: as §3
[13] = target: Cytochrome P450 2C9 (Homo sapiens, UniProt P11712); assay: Inhibition of CYP2C9 in human liver microsomes; assay type: ADME, Microsome; method in brief: as §3
[14] = Permeability from apical to basolateral side in human Caco-2 cells at pH 7.4; assay type: ADME, cell-based; details: Caco-2, pH 7.4, read-out: permeability
Method in brief: (§4)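 Caco-2 monolayers at pH 7.4. Bidirectional transport was measured from apical to basolateral and from basolateral to apical. Apparent permeability was reported in cm/s.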

[15] = Permeability from basolateral to apical side in human Caco-2 cells at pH 7.4; assay type: ADME, cell-based; details: Caco-2, pH 7.4, read-out: permeability; method in brief: as §4
[16] = Protein binding in Beagle dog plasma by equilibrium dialysis; assay type: ADME, cell-free, Canis lupus familiaris; details: read-out: PPB (converted)
Method in brief: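 Tritium-labelled compound at 500 ng/mL in male beagle dog or male human plasma. Bound fraction was determined by equilibrium dialysis.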

[17] = Plasma clearance in Beagle dog at 3 mg/kg, iv; assay type: ADME, organism-based, Canis lupus familiaris; set-up: dose 3 mg/kg, route intravenous
Method in brief: (§5)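 Male beagles; single 30 min intravenous infusion at 3 mg/kg. Plasma clearance, steady-state volume of distribution, elimination half-life and AUC were derived from the plasma concentration–time profile.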

[18] = Volume of distribution at steady state in Beagle dog at 3 mg/kg, iv; assay type: ADME, organism-based, Canis lupus familiaris; set-up: dose 3 mg/kg, route intravenous; details: in vivo, read-out: Vdss; method in brief: as §5
[19] = Half life in Beagle dog at 3 mg/kg, iv; assay type: ADME, organism-based, Canis lupus familiaris; set-up: dose 3 mg/kg, route intravenous; details: in vivo; method in brief: as §5
[20] = AUC in Beagle dog at 3 mg/kg, iv; assay type: ADME, organism-based, Canis lupus familiaris; set-up: dose 3 mg/kg, route intravenous; details: plasma; method in brief: as §5
[21] = Cmax in Beagle dog at 3 mg/kg, po; assay type: ADME, organism-based, Canis lupus familiaris; set-up: dose 3 mg/kg, route oral; details: in vivo
Method in brief: (§6)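 Male beagles dosed orally at 3 mg/kg. Cmax, Tmax, half-life and AUC were taken from plasma levels.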

[22] = Tmax in Beagle dog at 3 mg/kg, po; assay type: ADME, organism-based, Canis lupus familiaris; set-up: dose 3 mg/kg, route oral; details: in vivo; method in brief: as §6
[23] = Half life in Beagle dog at 3 mg/kg, po; assay type: ADME, organism-based, Canis lupus familiaris; set-up: dose 3 mg/kg, route oral; details: in vivo; method in brief: as §6
[24] = AUC in Beagle dog at 3 mg/kg, po; assay type: ADME, organism-based, Canis lupus familiaris; set-up: dose 3 mg/kg, route oral; details: plasma; method in brief: as §6
[25] = Oral bioavailability in Beagle dog at 3 mg/kg; assay type: ADME, organism-based, Canis lupus familiaris; details: in vivo; method in brief: as §6
[26] = system: Canis familiaris; assay: Plasma concentration in Beagle dog at 1.9 mg/kg, iv; assay type: ADME, organism-based, Canis lupus familiaris; set-up: dose 1.9 mg/kg, route intravenous; details: in vivo
[27] = system: Canis familiaris; assay: Plasma concentration in Beagle dog at 6.3 mg/kg, iv; assay type: ADME, organism-based, Canis lupus familiaris; set-up: dose 6.3 mg/kg, route intravenous; details: in vivo
[28] = species: Canis familiaris; assay: Antiarrhythmic activity in Beagle dog prolongation of atrial effective refractory period at steady state plasma concentrations of 4.6 uM; assay type: functional, Canis lupus familiaris, Heart
[29] = species: Canis familiaris; assay: Antiarrhythmic activity in Beagle dog prolongation of atrial effective refractory period at steady state plasma concentrations of 23 uM; assay type: functional, Canis lupus familiaris, Heart
[30] = system: Canis familiaris; assay: Antiarrhythmic activity in Beagle dog atrial/ventricular tachypacing model assessed as decrease in atrial fibrillation at 3 mg/kg, po after 5 to 10 mins; assay type: functional, Canis lupus familiaris, Heart; set-up: scale not given: the % may be the effect or the level left
[31] = system: Canis familiaris; assay: Antiarrhythmic activity in Beagle dog atrial/ventricular tachypacing model assessed as decrease in atrial fibrillation at 3 mg/kg, po; assay type: functional, Canis lupus familiaris, Heart; set-up: scale not given: the % may be the effect or the level left
[32] = system: Canis familiaris; assay: Antiarrhythmic activity in Beagle dog atrial/ventricular tachypacing model assessed as decrease in total atrial fibrillation at 3 mg/kg, po; assay type: functional, Canis lupus familiaris, Heart; set-up: scale not given: the % may be the effect or the level left
[33] = target: Voltage-dependent L-type calcium channel subunit alpha-1D (Homo sapiens, UniProt Q01668); assay: Inhibition of Cav1.3 expressed in HEK cells by patch-clamp technique
[34] = target: Voltage-dependent L-type calcium channel subunit alpha-1C (Homo sapiens, UniProt Q13936); assay: Inhibition of Cav1.2 expressed in HEK cells by patch-clamp technique

Chain of Potassium voltage-gated channel subfamily A member 5 (P22460 whole entry): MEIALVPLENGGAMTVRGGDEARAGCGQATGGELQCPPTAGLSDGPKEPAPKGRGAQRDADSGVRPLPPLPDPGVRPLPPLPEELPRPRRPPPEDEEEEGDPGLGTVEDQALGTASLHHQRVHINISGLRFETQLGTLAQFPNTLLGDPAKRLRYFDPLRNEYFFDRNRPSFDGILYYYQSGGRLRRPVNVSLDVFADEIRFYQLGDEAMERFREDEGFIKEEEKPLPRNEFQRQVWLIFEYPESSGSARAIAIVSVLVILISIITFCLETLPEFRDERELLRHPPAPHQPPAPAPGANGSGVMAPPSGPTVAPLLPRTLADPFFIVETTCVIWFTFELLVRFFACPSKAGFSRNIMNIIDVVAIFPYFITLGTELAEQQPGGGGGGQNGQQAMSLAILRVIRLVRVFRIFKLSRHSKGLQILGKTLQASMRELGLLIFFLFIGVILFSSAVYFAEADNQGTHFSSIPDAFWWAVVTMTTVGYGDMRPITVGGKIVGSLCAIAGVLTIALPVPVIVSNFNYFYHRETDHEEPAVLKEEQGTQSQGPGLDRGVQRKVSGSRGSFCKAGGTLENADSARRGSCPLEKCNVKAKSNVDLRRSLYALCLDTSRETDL
Chain of Voltage-gated inwardly rectifying potassium channel KCNH2 (Q12809 whole entry): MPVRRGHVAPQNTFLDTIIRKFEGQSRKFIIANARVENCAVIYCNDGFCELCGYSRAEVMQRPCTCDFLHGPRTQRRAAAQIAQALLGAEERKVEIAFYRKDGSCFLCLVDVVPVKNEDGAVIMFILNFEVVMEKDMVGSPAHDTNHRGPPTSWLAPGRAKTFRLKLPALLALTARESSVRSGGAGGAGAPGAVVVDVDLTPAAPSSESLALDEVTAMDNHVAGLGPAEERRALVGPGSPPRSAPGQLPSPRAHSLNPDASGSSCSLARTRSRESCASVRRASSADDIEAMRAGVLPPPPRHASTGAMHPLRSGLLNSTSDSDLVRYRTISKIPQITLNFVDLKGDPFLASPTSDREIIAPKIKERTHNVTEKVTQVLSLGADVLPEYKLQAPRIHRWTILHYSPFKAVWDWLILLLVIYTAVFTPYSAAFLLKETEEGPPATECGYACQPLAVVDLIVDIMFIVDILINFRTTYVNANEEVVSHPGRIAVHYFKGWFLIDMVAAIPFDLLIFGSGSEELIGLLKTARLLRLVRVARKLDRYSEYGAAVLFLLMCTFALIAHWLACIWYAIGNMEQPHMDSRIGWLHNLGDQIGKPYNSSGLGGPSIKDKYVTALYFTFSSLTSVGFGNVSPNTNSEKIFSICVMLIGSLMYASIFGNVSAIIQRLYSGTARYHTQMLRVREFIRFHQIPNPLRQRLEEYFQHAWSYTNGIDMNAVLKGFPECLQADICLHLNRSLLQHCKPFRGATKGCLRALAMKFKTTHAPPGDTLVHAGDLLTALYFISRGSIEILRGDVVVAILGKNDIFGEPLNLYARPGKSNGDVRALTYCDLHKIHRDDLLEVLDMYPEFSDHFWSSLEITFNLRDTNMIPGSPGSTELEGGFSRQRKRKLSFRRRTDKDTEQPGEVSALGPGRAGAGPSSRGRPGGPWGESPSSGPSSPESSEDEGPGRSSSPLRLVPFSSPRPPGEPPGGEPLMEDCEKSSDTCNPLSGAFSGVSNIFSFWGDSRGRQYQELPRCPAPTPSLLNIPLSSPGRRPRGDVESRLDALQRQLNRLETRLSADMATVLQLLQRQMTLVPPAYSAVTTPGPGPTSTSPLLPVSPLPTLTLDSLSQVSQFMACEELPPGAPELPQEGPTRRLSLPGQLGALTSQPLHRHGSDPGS
Chain of CYP3A4 (P08684 whole entry): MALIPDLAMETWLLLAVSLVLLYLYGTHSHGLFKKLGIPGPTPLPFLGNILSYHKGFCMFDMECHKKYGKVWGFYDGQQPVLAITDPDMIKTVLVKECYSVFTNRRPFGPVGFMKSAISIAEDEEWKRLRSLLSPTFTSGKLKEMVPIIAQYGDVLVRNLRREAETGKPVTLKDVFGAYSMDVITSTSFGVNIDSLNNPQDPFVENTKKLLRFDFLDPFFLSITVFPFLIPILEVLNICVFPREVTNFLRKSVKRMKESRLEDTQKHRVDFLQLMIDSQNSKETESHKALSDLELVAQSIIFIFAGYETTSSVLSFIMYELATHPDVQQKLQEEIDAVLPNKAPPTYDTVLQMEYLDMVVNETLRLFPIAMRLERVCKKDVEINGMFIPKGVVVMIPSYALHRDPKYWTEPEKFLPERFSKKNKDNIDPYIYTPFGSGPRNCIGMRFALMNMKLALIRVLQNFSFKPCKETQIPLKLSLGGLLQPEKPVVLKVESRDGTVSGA
Chain of Potassium voltage-gated channel subfamily A member 1 (Q09470 whole entry): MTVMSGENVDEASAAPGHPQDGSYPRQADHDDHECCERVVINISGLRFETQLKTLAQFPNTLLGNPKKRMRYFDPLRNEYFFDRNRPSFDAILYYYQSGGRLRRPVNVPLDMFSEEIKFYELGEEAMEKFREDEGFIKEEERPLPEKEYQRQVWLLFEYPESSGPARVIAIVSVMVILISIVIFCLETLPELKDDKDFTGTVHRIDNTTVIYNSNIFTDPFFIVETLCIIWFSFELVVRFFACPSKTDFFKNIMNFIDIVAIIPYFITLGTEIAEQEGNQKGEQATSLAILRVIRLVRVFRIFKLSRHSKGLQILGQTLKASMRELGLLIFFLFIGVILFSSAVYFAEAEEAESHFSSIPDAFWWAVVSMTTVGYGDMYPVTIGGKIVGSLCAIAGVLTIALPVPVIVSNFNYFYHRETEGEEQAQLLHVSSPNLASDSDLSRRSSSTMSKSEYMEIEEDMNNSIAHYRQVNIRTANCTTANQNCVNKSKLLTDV
Chain of Potassium voltage-gated channel subfamily A member 3 (P22001 whole entry): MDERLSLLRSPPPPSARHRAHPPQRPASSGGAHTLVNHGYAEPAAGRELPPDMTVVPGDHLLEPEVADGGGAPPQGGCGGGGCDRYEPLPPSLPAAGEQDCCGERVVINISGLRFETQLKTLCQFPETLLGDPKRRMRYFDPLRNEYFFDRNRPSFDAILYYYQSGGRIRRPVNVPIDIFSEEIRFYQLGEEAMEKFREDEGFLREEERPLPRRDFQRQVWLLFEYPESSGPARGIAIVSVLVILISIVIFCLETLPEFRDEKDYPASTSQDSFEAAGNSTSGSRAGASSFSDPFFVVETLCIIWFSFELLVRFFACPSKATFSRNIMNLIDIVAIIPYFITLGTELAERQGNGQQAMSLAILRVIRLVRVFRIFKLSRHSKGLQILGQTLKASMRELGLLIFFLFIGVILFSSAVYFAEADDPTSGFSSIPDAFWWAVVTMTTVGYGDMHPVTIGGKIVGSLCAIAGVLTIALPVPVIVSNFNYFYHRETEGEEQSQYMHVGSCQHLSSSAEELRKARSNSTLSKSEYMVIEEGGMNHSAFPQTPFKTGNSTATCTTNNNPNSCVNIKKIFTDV
Chain of Cytochrome P450 2C9 (P11712 whole entry): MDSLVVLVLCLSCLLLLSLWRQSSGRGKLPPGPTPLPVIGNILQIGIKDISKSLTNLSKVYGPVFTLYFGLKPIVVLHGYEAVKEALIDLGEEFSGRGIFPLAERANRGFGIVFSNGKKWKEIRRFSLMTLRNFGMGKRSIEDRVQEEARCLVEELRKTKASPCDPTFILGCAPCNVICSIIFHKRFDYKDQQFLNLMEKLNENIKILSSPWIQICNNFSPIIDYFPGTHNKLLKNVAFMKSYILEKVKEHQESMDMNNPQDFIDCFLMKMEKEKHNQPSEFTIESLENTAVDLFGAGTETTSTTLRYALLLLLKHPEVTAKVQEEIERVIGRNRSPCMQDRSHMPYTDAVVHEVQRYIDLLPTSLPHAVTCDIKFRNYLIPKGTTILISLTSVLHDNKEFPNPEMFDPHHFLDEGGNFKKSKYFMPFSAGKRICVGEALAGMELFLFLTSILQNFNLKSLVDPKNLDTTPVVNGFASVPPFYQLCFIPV
Chain of Cytochrome P450 3A4 (P08684 whole entry): as the sequence (P08684 whole entry) above
Chain of Cytochrome P450 2D6 (P10635 whole entry): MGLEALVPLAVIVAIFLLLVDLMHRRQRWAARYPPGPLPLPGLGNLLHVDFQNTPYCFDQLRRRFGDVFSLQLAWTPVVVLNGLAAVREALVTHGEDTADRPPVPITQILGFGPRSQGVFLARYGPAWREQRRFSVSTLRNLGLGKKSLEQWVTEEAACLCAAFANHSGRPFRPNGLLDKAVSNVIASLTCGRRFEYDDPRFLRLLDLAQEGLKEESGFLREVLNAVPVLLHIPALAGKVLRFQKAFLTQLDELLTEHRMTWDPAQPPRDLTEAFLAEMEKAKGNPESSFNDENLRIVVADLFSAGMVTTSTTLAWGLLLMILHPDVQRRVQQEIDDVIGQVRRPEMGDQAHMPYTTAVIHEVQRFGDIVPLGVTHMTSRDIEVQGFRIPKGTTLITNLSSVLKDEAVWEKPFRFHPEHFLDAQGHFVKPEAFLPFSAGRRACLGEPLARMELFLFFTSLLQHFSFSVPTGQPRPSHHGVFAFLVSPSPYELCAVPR

## COc1ccc(CCN2C(=O)N(NS(C)(=O)=O)C[C@H]2c2ccc(OC)cc2)cc1
[1]
  IC50: 0.48 µM
[2]
  IC50: 15.1 µM
[3]
  solubility: 65 µg/mL (≈ 155 µM)
[4]
  half-life: 30 min
[5]
  inhibition at 3 µM: 45%
[6]
  IC50: > 30 µM
[7]
  IC50: 2.66 µM
[8]
  IC50: 1.41 µM
[9]
  IC50: 3.87 µM
[10]
  half-life: 11 min
[11]
  IC50: 37 µM
[12]
  IC50: 180 µM
[13]
  IC50: 47 µM
[14]
  Papp A→B: 40 ×10⁻⁶ cm/s
[15]
  Papp B→A: 39 ×10⁻⁶ cm/s
[16]
  fraction unbound: 0.1
[17]
  clearance: 23 mL/min/kg
[18]
  Vd: 2.2 L/kg
[19]
  half-life: 72 min
[20]
  AUC: 2410 ng·h/mL
[21]
  Cmax: 469 ng/mL
[22]
  Tmax: 60 min
[23]
  half-life: 102 min
[24]
  AUC: 1990 ng·h/mL
[25]
  bioavailability: 82%
[26]
  concentration: 4.6 µM
[27]
  concentration: 23 µM
[28]
  Activity: 12%
[29]
  Activity: 17%
[30]
  Activity: 63%
[31]
  Activity: 55%
[32]
  Activity: 52%
[33]
  IC50: 23.4 µM
[34]
  IC50: > 30 µM

## COc1ccc(CCCN2C(=O)N(NS(C)(=O)=O)C[C@H]2c2ccc(OC)cc2)cc1
[1]
  IC50: 0.56 µM
[2]
  IC50: 14.3 µM
[3]
  solubility: 15 µg/mL (≈ 34.6 µM)
[4]
  half-life: 12 min
[5]
  inhibition at 3 µM: 50%

## COc1ccc(CCCN2C(=O)N(NS(C)(=O)=O)C[C@@H]2c2ccc(OC)cc2)cc1
[1]
  IC50: 0.1 µM
[2]
  IC50: 14.1 µM
[3]
  solubility: 18 µg/mL (≈ 41.5 µM)
[4]
  half-life: 29 min
[5]
  inhibition at 3 µM: 84%

## COc1ccc(CCN2C(=O)N(NS(C)(=O)=O)CC2c2ccc(C)c(C)c2)cc1 (configuration not stated)
[1]
  IC50: 0.61 µM
[2]
  IC50: 15.8 µM
[3]
  solubility: 17 µg/mL (≈ 40.7 µM)
[4]
  half-life: 13 min
[5]
  inhibition at 3 µM: 77%

## COc1ccc(CCN2C(=O)N(NS(=O)(=O)Cc3cccnc3)C[C@@H]2c2ccc(OC)cc2)cc1
[1]
  IC50: 0.6 µM
[3]
  solubility: 23 µg/mL (≈ 46.3 µM)
[4]
  half-life: 3 min
[5]
  inhibition at 3 µM: 90%

## COc1ccc(CCN2C(=O)N(NS(C)(=O)=O)CC2c2ccc(C)cc2)cc1 (configuration not stated)
[1]
  IC50: 0.24 µM
[2]
  IC50: 11.2 µM
[3]
  solubility: 42 µg/mL (≈ 104 µM)
[4]
  half-life: 18 min
[5]
  inhibition at 3 µM: 58%

## COc1ccc(CCN2C(=O)N(NS(C)(=O)=O)CC2c2ccc(C(F)(F)F)cc2)cc1 (configuration not stated)
[1]
  IC50: 0.25 µM
[2]
  IC50: 9.1 µM
[3]
  solubility: 13 µg/mL (≈ 28.4 µM)
[4]
  half-life: 30 min
[5]
  inhibition at 3 µM: 67%

## COc1ccc(CCN2C(=O)N(NS(C)(=O)=O)CC2c2ccc(C3CC3)cc2)cc1 (configuration not stated)
[1]
  IC50: 0.16 µM
[2]
  IC50: 8.4 µM
[3]
  solubility: 1 µg/mL (≈ 2.33 µM)
[4]
  half-life: 30 min
[5]
  inhibition at 3 µM: 78%

## COCCOc1ccc(C2CN(NS(C)(=O)=O)C(=O)N2CCc2ccc(OC)cc2)cc1 (configuration not stated)
[1]
  IC50: 7.45 µM
[3]
  solubility: 100 µg/mL (≈ 216 µM)
[4]
  half-life: 30 min
[5]
  inhibition at 3 µM: 50%
